Source: ChEMBL document CHEMBL4513216, “Probing the Open Global Health Chemical Diversity Library for Multistage-Active Starting Points for Next-Generation Antimalarials” (ACS Infect Dis, 2020)

Test: Toxicity liver stage against HepG2, at 10uM
Format: cell-based
Design: test concentration 10 uM, cell line HepG2-A16-CD81EGFP
Details: human, HepG2-A16-CD81EGFP cells; read-out: INHIBITION
In short: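 Uninfected HepG2-A16-CD81EGFP cells, 3 × 10^3 per well, 1536-well, plated on prespotted compound at 10 μM final, parasite-free screening media added to match infected plates; puromycin 10 μM positive, DMSO 0.5% negative; run in parallel with 48 h PbLuc assay at 37 °C, 5% CO2; viability by CellTiter-Glo luminescence, normalized to controls.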

First: CSc1ccc(CN2C[C@@H]3CC[C@@](O)(c4ccc(C)cn4)[C@@H]3C2)cc1
Second: CC(C)CN1CCC2(CCN(Cc3ccc(F)cc3)CC2)C1=O
The cytotoxicity at 10 µM of the first is lower: -15.7% for the first, 5.71% for the second.

Going from `Cc1nn(C)c(C)c1CCC(=O)N1CCCC(n2cccn2)C1` (stereo not drawn) to `Cc1c[nH]nc1C1CCN(C(=O)Cn2cccn2)C1` (stereo not drawn), the cytotoxicity at 10 µM rises from -6.69% to 3.09%.

Going from `COCC(=O)NCc1cc(=O)n2c(n1)CN(Cc1ccco1)CCC2` to `CC(=O)NCC1CCN(c2ccnc3ccc(Br)cc23)CC1`, the cytotoxicity at 10 µM rises from -89.3% to 14.2%.

Compared with `COC(=O)c1cccc(NC(=O)CCn2nc(-c3cccs3)oc2=O)c1`, `COC(=O)c1cccc(CNC(=O)c2cc(C(C)C)n(C)n2)c1` is higher in cytotoxicity at 10 µM: -8.13% for the first, -3.26% for the second.

Compared with `Cc1csc(CN(C)C(=O)Nc2cc(F)cc(N3CCCC3)c2)n1`, `Cc1cccc(NC2CCN(C(=O)Nc3cc(F)cc(F)c3)CC2)n1` is lower in cytotoxicity at 10 µM: 8.16% for the first, -0.961% for the second.

Compared with `CC(C)Cc1cc(-c2cc(-c3ccc[nH]3)nc(N)c2C#N)n[nH]1`, `COc1cc(F)ccc1-c1nc2c([nH]1)c(C1CC1)nn2C` is lower in cytotoxicity at 10 µM: 14.3% for the first, -1.72% for the second.

First: O=C([C@@H]1CCO[C@@H]2CCN(Cc3ccc(F)cc3)C[C@H]21)N1CCCCO1
Second: CN1CCN(C(=O)NCCc2ccc(F)cc2)[C@H]2CS(=O)(=O)C[C@H]21
The cytotoxicity at 10 µM of the first is higher: 11.9% for the first, 10.8% for the second.

First: CC(C)c1noc(CCC(=O)N(CC2CCOC2)C2CC2)n1 (stereo not drawn)
Second: CN(CC(=O)N1CCCC1c1noc(C2CC2)n1)S(C)(=O)=O (stereo not drawn)
The cytotoxicity at 10 µM of the first is higher: 8.01% for the first, -8.2% for the second.

First: COc1ccccc1N1CCN(Cc2ncc(C)c(OC)c2C)CC1=O
Second: COc1ccc(C(=O)N2CCC(c3nccn3C(C)C)CC2)cc1OC
The cytotoxicity at 10 µM of the first is higher: 6.18% for the first, 1.52% for the second.

Compared with `N#Cc1ccc(S(=O)(=O)N2CC(CC(=O)O)c3ccccc32)cc1` (stereo not drawn), `NS(=O)(=O)N1CCc2ccc(NC(=O)CCc3ccncc3)cc21` is higher in cytotoxicity at 10 µM: 0.513% for the first, 2.68% for the second.

Going from `COc1ccsc1C(=O)N1CCCC(n2nc(C)nc2C)C1` (stereo not drawn) to `CCc1csc(C2CCCN(C(=O)c3ccc4c(c3)OCO4)C2)n1` (stereo not drawn), the cytotoxicity at 10 µM rises from -3.69% to 1.71%.

First: CCOc1ccc(NC(=O)Nc2cnc(N3CCOCC3)nc2)cc1
Second: CCn1ncc2c1CCCC2NCc1ccccc1N1CCOCC1 (stereo not drawn)
The cytotoxicity at 10 µM of the first is lower: -11.4% for the first, -7.66% for the second.

Compared with `O=C(NC1CC1)N1CCC2(CC1)CC(N1CCOCC1)c1ccccc12` (stereo not drawn), `O=C(c1cnccn1)N1CCC2(CC1)CC(Oc1ccccc1)CO2` (stereo not drawn) is higher in cytotoxicity at 10 µM: -109% for the first, 2.74% for the second.

Compared with `CCN(Cc1ccc(OC)c(F)c1)C(=O)c1ccc(C)[nH]c1=O`, `CCOc1ccc2[nH]c(=O)c(CN(C)CCc3cn[nH]c3)cc2c1` is higher in cytotoxicity at 10 µM: -8.08% for the first, 25.9% for the second.

Going from `O=C1CCC2(CCN(Cc3cscn3)CC2)CN1CC1CCCO1` (stereo not drawn) to `COCCN1CC2(CCC1=O)CCN(Cc1nnc(C)o1)CC2`, the cytotoxicity at 10 µM falls from -5.5% to -5.81%.

Going from `CC(SCCNS(=O)(=O)c1cnn(C)c1)c1cccs1` (stereo not drawn) to `CCCn1cc(S(=O)(=O)N[C@H]2CN(C(C)=O)C[C@@H]2C2CC2)cn1`, the cytotoxicity at 10 µM falls from 12.9% to -1.48%.

Compared with `Cc1cccc2ncn(C(C)Cn3cccn3)c(=O)c12` (stereo not drawn), `CC(NC(=O)CCn1cccn1)c1cn(-c2ccccc2)nn1` (stereo not drawn) is higher in cytotoxicity at 10 µM: -4.4% for the first, 0.554% for the second.

Going from `COCCN(C)CC1CCCN1S(=O)(=O)Cc1ccccc1F` (stereo not drawn) to `COCc1ccccc1C(=O)N1CCN(C2=NCC(C)(C)S2)CC1`, the cytotoxicity at 10 µM falls from 6.84% to 6.11%.

Going from `NCc1cnn(-c2ccccc2C(=O)NCc2ccccc2Cl)c1` to `Clc1ccc(C(CNCc2cccnc2)n2cccn2)cc1` (stereo not drawn), the cytotoxicity at 10 µM falls from -3.52% to -5.07%.

Compared with `COC(=O)N1CCN(CCCc2nnnn2-c2ccccc2)CC1`, `CN(C)C(C(=O)N1CCN(CCn2cccc2)CC1)c1ccc(F)cc1` (stereo not drawn) is lower in cytotoxicity at 10 µM: 14% for the first, -14.9% for the second.

Going from `CC(C)CCC(=O)N1CCCC2(CCN(Cc3ccccc3C#N)C2)C1` (stereo not drawn) to `Cn1cc(CN2CCN(CC3(c4ccccc4)CC3)CC2)cn1`, the cytotoxicity at 10 µM rises from 0.129% to 2.86%.

Going from `CC(NC(=O)C1(NC(=O)c2ccc3[nH]ncc3c2)CCCC1)C1CC1` (stereo not drawn) to `CCN1C(=O)CCC12CCC(NC(=O)c1cc(C)on1)CC2` (stereo not drawn), the cytotoxicity at 10 µM rises from -2.03% to -0.0663%.

Going from `CC(C)[C@@H]1CN(c2ncc(F)cn2)C[C@H]1NS(=O)(=O)N(C)C` to `CC(C)[C@@H]1CN(Cc2cnc(C3CCCCC3)nc2)C[C@H]1N(C)C`, the cytotoxicity at 10 µM falls from 14% to -3.18%.

Compared with `O=C(NCC(F)(F)C(F)F)c1ccncc1`, `Cc1cc(-n2cncn2)ccc1C(=O)N(C)CC(F)(F)C(F)(F)F` is lower in cytotoxicity at 10 µM: 10.3% for the first, -10.3% for the second.

First: NC(=O)CN1CCCCC1c1ccc(-n2ccnc2)nc1 (stereo not drawn)
Second: Cc1csc(N2CCCN(C(=O)C(C)n3ccnc3)CC2)n1 (stereo not drawn)
The cytotoxicity at 10 µM of the first is higher: 1.6% for the first, -9.46% for the second.

Going from `CNC(=O)c1ccc(OC)c(NCc2noc(-c3ccsc3)n2)c1` to `COCC(NC(=O)c1ccc(O)nc1)c1ccc(C)o1` (stereo not drawn), the cytotoxicity at 10 µM rises from 0.736% to 4.96%.

Going from `Cc1ncc(CN2CCC(CNS(=O)(=O)C3CC3)C2)cn1` (stereo not drawn) to `CN(Cc1nnc(C2CC2)n1C)C1CCN(Cc2ccncc2)C1` (stereo not drawn), the cytotoxicity at 10 µM falls from 2.84% to -10.3%.

First: COc1ccc(CNC(=O)CCCc2nnc3ccc(OC)nn23)cc1
Second: CCn1c(CN(C)C(=O)c2ccc(OC)nc2)nc2ccccc21
The cytotoxicity at 10 µM of the first is higher: -5.36% for the first, -6.23% for the second.

Compared with `CC(C)c1n[nH]c(C2CN(C(=O)CCCn3cccn3)CCO2)n1` (stereo not drawn), `CN(CC(=O)N1CCCCC1Cn1cccn1)C1CC1` (stereo not drawn) is higher in cytotoxicity at 10 µM: -7.85% for the first, -3.45% for the second.

Compared with `O=S(=O)(Cc1ccccc1)NCCNc1ccc(-n2cccc2)nn1`, `Cc1cc(N2CCC(Cc3ccccc3)CC2)nc(-c2ccncc2)n1` is lower in cytotoxicity at 10 µM: 10.8% for the first, -2.68% for the second.

First: COc1ccc(OCc2cc(C(=O)N3CC=CC3)n[nH]2)c(Cl)c1
Second: COc1ccc2cc(C(=O)N3CCCC3Cn3cc(C)cn3)[nH]c2c1 (stereo not drawn)
The cytotoxicity at 10 µM of the first is higher: 7.26% for the first, -0.743% for the second.

Going from `Cc1[nH]c2ccccc2c1CCNC(=O)N1CCC2(C1)OCCO2` to `CC(=O)N1CCn2c(-c3ccccc3)cnc2C12CCNCC2`, the cytotoxicity at 10 µM rises from 1.12% to 7.43%.

Going from `Cc1nnsc1C(=O)NCCn1ccc(-c2ccncc2)n1` to `N#Cc1ncn(CCC(=O)Nc2ccccc2F)n1`, the cytotoxicity at 10 µM falls from 1.92% to -150%.

Compared with `CNCc1cn(CC2CCN(CC(C)(C)CN3CCCC3)CC2)nn1`, `Cc1ncc(CNC(=O)NC2CCN(C3CCCC3)CC2)s1` is lower in cytotoxicity at 10 µM: -1.58% for the first, -9.01% for the second.

Compared with `CCOc1ncnc2c1CCN(c1cc(C(F)(F)F)ncn1)CC2`, `FC(F)(F)c1csc(N2CCN(Cc3ccccn3)CC2)n1` is lower in cytotoxicity at 10 µM: 12.8% for the first, 4.25% for the second.

First: CSCC(=O)N1CCCC(CO)(CC2CC2)C1 (stereo not drawn)
Second: Cc1ncncc1C(=O)N1CCOC(C)(C(=O)NC2CCCC2)C1 (stereo not drawn)
The cytotoxicity at 10 µM of the first is higher: 4.38% for the first, -36.4% for the second.

Going from `COc1cccc(-c2cnc3n2CCC32CCN(S(C)(=O)=O)CC2)c1` to `O=C(N1CCCC1)C1(Cc2ccc(-c3cccs3)cc2)CCNC1` (stereo not drawn), the cytotoxicity at 10 µM rises from -2.2% to -1.75%.

Compared with `CN(Cc1cccnc1)C1CC2(CCN(c3ncccn3)CC2)C1`, `O=C(c1cscn1)N1C[C@H]2CCC[C@@]2(COCc2ccccn2)C1` is lower in cytotoxicity at 10 µM: -3.31% for the first, -103% for the second.

Compared with `CN(C)C(=O)N1C[C@H]2CC[C@@H](C1)N(Cc1ccc3nsnc3c1)C2`, `O=C(c1c[nH]c(=O)c(Cl)c1)N1C[C@H]2CC[C@@H](C1)N(Cc1ccccc1)C2` is lower in cytotoxicity at 10 µM: -6.69% for the first, -14.5% for the second.

Going from `CC(=O)N1CC(=O)N(c2cnn(C)c2)CC12CCN(Cc1ccoc1)C2` (stereo not drawn) to `O=C(Cc1cccc(F)c1)N1CCN2C[C@H](Oc3cncnc3)C[C@H]2C1`, the cytotoxicity at 10 µM rises from -9.81% to 6.1%.

Going from `CC(C)(C)OC(=O)NC(C)(C)c1noc(Cn2ccnc2)n1` to `COc1ccccc1NC(=O)NC1(c2noc(CN(C)C)n2)CCCC1`, the cytotoxicity at 10 µM falls from 8.73% to -5.22%.

Compared with `Cc1cnn(C2CN(CC(O)Cn3cccn3)C2)c1` (stereo not drawn), `Cc1cnn(CC2CN(c3ccc(C#N)cn3)CCO2)c1` (stereo not drawn) is lower in cytotoxicity at 10 µM: 9.12% for the first, -1.26% for the second.

Going from `Cc1ccc(N2CCO[C@H]3CN(C(=O)c4cccc(C)n4)C[C@H]32)nn1` to `CS(=O)(=O)N1CCO[C@@H]2CN(C(=O)c3ccnnc3)C[C@@H]2C1`, the cytotoxicity at 10 µM rises from 4.94% to 5.97%.

Compared with `CSCc1ccc(CNCCCN2CCOCC2)o1`, `Cc1ccc(C2CN(Cc3cnc(-c4ccccn4)s3)CCO2)o1` (stereo not drawn) is lower in cytotoxicity at 10 µM: 5.81% for the first, 2.91% for the second.

Going from `CSc1cccc(CC(=O)N[C@@H]2CCNC[C@H]2O)c1` to `O=C(NC1CC1)C1CCc2nnc(-c3cccc(C(F)(F)F)c3)n21` (stereo not drawn), the cytotoxicity at 10 µM rises from -1.72% to 8.6%.

Compared with `Cc1cc(S(=O)(=O)N2CCCc3ccc(F)cc32)sc1C(=O)O`, `Cc1ccc(C)c(NS(=O)(=O)c2cc3c(c(C(=O)O)c2)OCCO3)c1` is lower in cytotoxicity at 10 µM: 18.1% for the first, -0.882% for the second.

Compared with `CN(C)C[C@H]1OC[C@@H]2CCN(C(=O)c3ccc[nH]3)C[C@@H]21`, `C[C@@H]1C[C@@H]2CCN(Cc3ccncc3)C[C@H]2O1` is lower in cytotoxicity at 10 µM: 5.41% for the first, -72.9% for the second.

First: CC(C)c1ccc(C(C)N2CCCN(C(N)=O)CC2)cc1 (stereo not drawn)
Second: Cc1ccc(NC2CCN(C(=O)CCCc3ccccn3)CC2)cc1
The cytotoxicity at 10 µM of the first is lower: -4.24% for the first, 13.3% for the second.

Compared with `Cn1c(CNc2c(F)cccc2-n2cccn2)cc(=O)n(C)c1=O`, `Cc1oc(C)c(C(=O)NCc2cccc(C(N)=O)c2)c1C` is lower in cytotoxicity at 10 µM: -7.79% for the first, -15.8% for the second.

Going from `Cc1ccc(Oc2cc(F)ccc2O[C@@H]2CCC[C@@H](N)[C@H]2O)cc1` to `COc1ccc(-c2ccnc3c2C(=O)CCC3)cc1`, the cytotoxicity at 10 µM rises from -3.89% to 6.09%.

Going from `CCNC(=O)[C@@H]1C[C@@H](NC(=O)c2cc(C)on2)CN1Cc1ccccn1` to `CCC(NCCn1cc(C)cn1)C(=O)Nc1cc(C)on1` (stereo not drawn), the cytotoxicity at 10 µM rises from -6.78% to 4.52%.

First: Cc1nc(C)n(CC2CCCN2Cc2nc(N)c3ccccc3n2)n1 (stereo not drawn)
Second: Cc1ncsc1-c1nnc(C2CCN(Cc3ccccc3)CC2)o1
The cytotoxicity at 10 µM of the first is higher: -0.192% for the first, -6.39% for the second.

First: CC(C)COC(C)C(=O)NCCNC(=O)C(C)C (stereo not drawn)
Second: CC1=N[C@@]2(CC[C@@H]3CN(CC(=O)N(C)C)C[C@@H]32)C(=O)N1CC(C)C
The cytotoxicity at 10 µM of the first is lower: -15.2% for the first, 9.66% for the second.

Compared with `COCC1c2nnn(CC3CC3)c2CCN1C(=O)c1cnccn1` (stereo not drawn), `CCn1cnnc1CNC(=O)N(C)Cc1cccc(Cl)c1Cl` is higher in cytotoxicity at 10 µM: -140% for the first, -16.2% for the second.
